According to ChEMBL document CHEMBL1126237, “Synthesis and receptor binding properties of fluoro- and iodo-substituted high affinity sigma receptor ligands: identification of potential PET and SPECT sigma receptor imaging agents” (J Med Chem, 1992):

Experiments:
[1] = target: T1, Kappa-type opioid receptor (Cavia porcellus, UniProt P41144); assay: Binding affinity against Opioid receptor kappa 1 from guinea pig brain, using [3H](-)-bremazocine as radioligand; NI=no inhibition
Outline: (§1)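 Guinea pig brain crude P2 membranes (500 μg protein) with 2 nM [3H](-)-bremazocine, plus 100 nM DAMGO and 100 nM DSTLE to block μ/δ sites. Incubated in 0.5 mL 10 mM Tris-HCl pH 7.4, 90 min, 25 °C. Nonspecific binding with 10 μM levallorphan. Filtration. Screened at 100–10 000 nM. No inhibition = <30% at 10 000 nM.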

[2] = target: T2, D(2) dopamine receptor (Rattus norvegicus, UniProt P61169); assay: Binding affinity against dopamine receptor D2 from rat brain, using [3H](-)-sulpiride as radioligand.
T2 sequence (P61169 whole entry): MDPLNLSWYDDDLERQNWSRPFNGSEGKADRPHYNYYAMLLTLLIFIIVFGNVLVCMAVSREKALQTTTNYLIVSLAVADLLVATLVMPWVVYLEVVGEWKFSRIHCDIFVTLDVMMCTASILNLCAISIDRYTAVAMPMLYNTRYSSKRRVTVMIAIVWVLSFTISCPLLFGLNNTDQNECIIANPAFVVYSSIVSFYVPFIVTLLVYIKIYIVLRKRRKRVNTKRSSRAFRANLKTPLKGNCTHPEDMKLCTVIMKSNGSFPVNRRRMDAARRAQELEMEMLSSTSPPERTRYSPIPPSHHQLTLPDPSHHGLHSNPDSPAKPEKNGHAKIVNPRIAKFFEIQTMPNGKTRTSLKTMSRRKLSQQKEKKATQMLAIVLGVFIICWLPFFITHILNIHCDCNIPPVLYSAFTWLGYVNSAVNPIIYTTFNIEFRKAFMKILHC
Outline: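 Rat brain crude P2 membranes (500 μg protein) incubated with 5 nM [3H](-)-sulpiride in 50 mM Tris-HCl pH 7.7 + 120 mM NaCl, 60 min, 25 °C; nonspecific with 1 μM haloperidol; filtration.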

[3] = target: T1, Kappa-type opioid receptor; assay: Binding affinity against opioid receptor kappa from guinea pig brain, using [3H](-)-bremazocine as radioligand; NI=no inhibition; outline: as §1
[4] = target: Muscarinic acetylcholine receptor; assay: Binding affinity against muscarinic cholinergic receptor from rat brain, using [3H]-QNB as radioligand.
Outline: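 Rat brain P2 membranes (~500 μg protein) with 0.3 nM [3H]QNB in 0.5 mL Krebs-Henseleit/HEPES pH 7.4, 60–90 min, 37 °C. Nonspecific binding with 10 μM QNB. Stopped with ice-cold PBS, then filtration. […] IC50 converted to Ki by Cheng-Prusoff.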

[5] = target: T2, D(2) dopamine receptor; assay: Binding affinity against Dopamine receptor D2 from rat brain, using [3H](-)-sulpiride as radioligand.
Outline: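 Rat brain (minus cerebella) crude P2 membranes, 500 μg protein, incubated with 5 nM [3H](-)-sulpiride in 0.5 mL 50 mM Tris-HCl pH 7.7 + 120 mM NaCl, 60 min, 25 °C. Nonspecific binding with 1 μM haloperidol. Filtration, scintillation counting. […] IC50 by curve fitting, Cheng-Prusoff Ki.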

[6] = target: T1, Kappa-type opioid receptor; assay: Binding affinity against Opioid receptor kappa 1 from guinea pig brain, using [3H](-)-bremazocine as radioligand.; outline: as §1
[7] = target: T1, Kappa-type opioid receptor; assay: Binding affinity against opioid receptor kappa from guinea pig brain, using [3H](-)-bremazocine as radioligand.
Outline: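 Guinea pig brain P2 membranes (500 μg protein) with 2 nM [3H](-)-bremazocine plus 100 nM DAMGO and 100 nM DSTLE blocking μ/δ, 10 mM Tris-HCl pH 7.4, 90 min, 25 °C; nonspecific with 10 μM levallorphan; filtration.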

T1 sequence (P41144 whole entry): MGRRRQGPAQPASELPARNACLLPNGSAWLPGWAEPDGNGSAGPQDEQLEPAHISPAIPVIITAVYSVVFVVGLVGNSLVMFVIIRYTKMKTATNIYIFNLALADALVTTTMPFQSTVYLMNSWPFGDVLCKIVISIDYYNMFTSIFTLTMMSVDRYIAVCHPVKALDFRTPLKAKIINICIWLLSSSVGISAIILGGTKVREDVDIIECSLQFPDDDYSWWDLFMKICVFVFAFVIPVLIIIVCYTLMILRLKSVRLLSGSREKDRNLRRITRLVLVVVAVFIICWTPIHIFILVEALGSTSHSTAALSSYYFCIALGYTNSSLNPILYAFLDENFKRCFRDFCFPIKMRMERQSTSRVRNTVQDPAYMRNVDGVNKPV

Row | SMILES | Ki [1] | Ki [2] | Ki [3] | Ki [4] | Ki [5] | Ki [6] | Ki [7]
1 | CN(CCc1ccc(Cl)c(Cl)c1)CCN1CCCC1 | Not Active |  |  |  |  |  | 
2 | FCCCN1CCN(CCc2ccc(Cl)c(Cl)c2)CC1 |  | 12 µM | Not Active | 682.5 µM |  |  | 
3 | CCCN1CCN(CCc2ccc(Cl)c(Cl)c2)CC1 | Not Active |  |  |  | 2900 nM |  | 
4 | FCCCN(CCc1ccc(Cl)c(Cl)c1)CCN1CCCC1 |  |  |  | 32.03 µM | 3110 nM | 10.5 µM | 
5 | CN(CCc1cc(Cl)c(Cl)cc1I)CCN1CCCC1 |  |  |  | 7 µM | 1310 nM | 18.5 µM | 
6 | CCCCCN1CC[C@@]2(C)c3cc(O)ccc3CC1[C@H]2C (single isomer, unassigned; (+)) |  | 2.53 µM |  | 56.85 µM |  |  | 1990 nM
